The values that follow come from ChEMBL document CHEMBL1126811, “Fluorinated and iodinated dopamine agents: D2 imaging agents for PET and SPECT” (J Med Chem, 1993).

Series [1] concerns Rattus norvegicus. Nature of the series: Biodistribution of radioligand [125I]FIDA1 in muscle of rat after 30 minutes after an intravenous injection is given (average of 2 rats). Type of series: ADME, organism-based, Muscle tissue. Conditions: in vivo, 0.5 h.
For series [2], the system named is Rattus norvegicus. Nature of the series: Uptake of radioligand [125I]FIDA1 by cerebellum in rat after 120 minutes after an intravenous injection is given (average of 3 rats). Type of series: ADME, organism-based. Conditions: in vivo, 2 h. In outline: (§1)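 Male Sprague–Dawley rats (225–300 g) under ether anesthesia received radioiodinated tracer (8–10 μCi in 0.2 mL saline) into the femoral vein. They were killed by cardiac excision at set times. Cortex, striatum, hippocampus and cerebellum were dissected, weighed and gamma-counted. Results are % dose/gram against diluted injected dose.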

For series [3], the system named is Rattus norvegicus. Nature of the series: Uptake of radioligand [125I]-FIDA1 by cerebellum in rat after 30 minutes after an intravenous injection is given (average of 2 rats). Type of series: ADME, organism-based. Conditions: in vivo, 0.5 h. In outline:
as §1

Series [4] deals with Rattus norvegicus. Nature of the series: Uptake of radioligand [125I]FIDA1 by cortex in rat after 2 minutes after an intravenous injection is given (average of 3 rats). Type of series: ADME, organism-based. Conditions: in vivo. In outline: as §1
Series [5] has as its system Rattus norvegicus. Nature of the series: Uptake of radioligand [125I]FIDA1 by cortex in rat after 30 minutes after an intravenous injection is given (average of 2 rats). Type of series: ADME, organism-based. To be noted: in vivo, 0.5 h. In outline:
as §1

The subject of series [6] is Rattus norvegicus. Nature of the series: Uptake of radioligand [125I]FIDA1 by hippo-campus in rat after 120 minutes after an intravenous injection is given (average of 3 rats). It is filed as ADME, organism-based. Conditions: in vivo, 2 h. Summed up:
as §1

Series [7] deals with Rattus norvegicus. Nature of the series: Uptake of radioligand [125I]FIDA1 by hippo-campus in rat after 2 minutes after an intravenous injection is given (average of 3 rats). It is filed as ADME, organism-based. Conditions: in vivo. In outline: as §1
Series [8] concerns Rattus norvegicus. Nature of the series: Uptake of radioligand [125I]-FIDA1 by hippo-campus in rat after 60 minutes after an intravenous injection is given (average of 3 rats). Conditions: in vivo, 1 h. It is filed as ADME, organism-based. Summed up: as §1
Series [9] has as its system Rattus norvegicus. Nature of the series: Uptake of radioligand [125I]FIDA1 by striatum in rat after 30 minutes after an intravenous injection is given (average of 2 rats). Type of series: ADME, organism-based. To be noted: in vivo, 0.5 h. Summed up:
as §1

For series [10], the system named is Rattus norvegicus. Nature of the series: Biodistribution of radioligand [125I]FIDA1 in brain of rat after 30 minutes after an intravenous injection is given (average of 2 rats). Conditions: in vivo, 0.5 h. It is filed as ADME, organism-based.
Series [11] relates to Rattus norvegicus. Nature of the series: Uptake of radioligand [125I]FIDA1 by hippo-campus in rat after 30 minutes after an intravenous injection is given (average of 2 rats). Type of series: ADME, organism-based. To be noted: in vivo, 0.5 h. In outline: as §1
Series [12] deals with Rattus norvegicus. Nature of the series: Biodistribution of radioligand [125I]FIDA1 in liver of rat after 30 minutes after an intravenous injection is given (average of 2 rats). Type of series: ADME, organism-based. To be noted: in vivo, 0.5 h.
The test system of series [13] is Rattus norvegicus. Nature of the series: Biodistribution of radioligand [125I]FIDA1 in heart of rat after 30 minutes after an intravenous injection is given (average of 2 rats). Type of series: ADME, organism-based. To be noted: in vivo, 0.5 h.
Series [14] relates to Rattus norvegicus. Nature of the series: Biodistribution of radioligand [125I]FIDA1 in lung of rat after 30 minutes after an intravenous injection is given (average of 2 rats). It is filed as ADME, organism-based. To be noted: in vivo, 0.5 h.
For series [15], the system named is Rattus norvegicus. Nature of the series: Biodistribution of radioligand [125I]FIDA1 in muscle of rat after 120 minutes after an intravenous injection is given (average of 2 rats). Type of series: ADME, organism-based, Muscle tissue. Conditions: in vivo, 2 h.
The test system of series [16] is Rattus norvegicus. Nature of the series: Biodistribution of radioligand [125I]FIDA1 in skin of rat after 30 minutes after an intravenous injection is given (average of 2 rats). Type of series: ADME, organism-based, Zone of skin. Conditions: in vivo, 0.5 h.
Series [17] has as its system Rattus norvegicus. Nature of the series: Biodistribution of radioligand [125I]FIDA1 in spleen of rat after 30 minutes after an intravenous injection is given (average of 2 rats). To be noted: in vivo, 0.5 h. Type of series: ADME, organism-based.
Series [18] relates to Rattus norvegicus. Nature of the series: Biodistribution of radioligand [125I]FIDA1 in thyroid of rat after 30 minutes after an intravenous injection is given (average of 2 rats). Type of series: ADME, organism-based, Thyroid gland. To be noted: in vivo, 0.5 h.
For series [19], the system named is Rattus norvegicus. Nature of the series: Uptake of radioligand [125I]FIDA1 by cerebellum in rat after 60 minutes after an intravenous injection is given (average of 3 rats). It is filed as ADME, organism-based. Conditions: in vivo, 1 h. Summed up: as §1
Series [20] has as its system Rattus norvegicus. Nature of the series: Biodistribution of radioligand [125I]FIDA1 in muscle of rat after 120 minutes after an intravenous injection is given (average of 3 rats). It is filed as ADME, organism-based, Muscle tissue. Conditions: in vivo, 2 h. In outline: (§2)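 Male Sprague–Dawley rats (225–300 g) were given 0.2 mL saline containing the radioiodinated ligand (8–10 μCi) into the femoral vein under ether anesthesia. They were killed at set times by cardiac excision. Organs were weighed and γ-counted against diluted aliquots of the injected dose and expressed as % dose/organ. Blood and muscle were taken as 7% and 40% of body weight. Three rats were used per point.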

Series [21] relates to Rattus norvegicus. Nature of the series: Biodistribution of radioligand [125I]FIDA1 in muscle of rat after 30 minutes after an intravenous injection is given (average of 3 rats). Type of series: ADME, organism-based, Muscle tissue. Conditions: in vivo, 0.5 h. Summed up:
as §2

Series [22] deals with Rattus norvegicus. Nature of the series: Uptake of radioligand [125I]FIDA1 by cerebellum in rat after 30 minutes after an intravenous injection is given (average of 3 rats). Type of series: ADME, organism-based. Conditions: in vivo, 0.5 h. In outline: as §1
Series [23] has as its system Rattus norvegicus. Nature of the series: Uptake of radioligand [125I]-FIDA1 by cortex in rat after 30 minutes after an intravenous injection is given (average of 3 rats). It is filed as ADME, organism-based. To be noted: in vivo, 0.5 h. Summed up: as §1
In series [24] the test system is Rattus norvegicus. Nature of the series: Uptake of radioligand [125I]FIDA1 by hippocampus in rat after 120 minutes after an intravenous injection is given (average of 3 rats). Type of series: ADME, organism-based. To be noted: in vivo, 2 h. In outline: as §1
Series [25] has as its system Rattus norvegicus. Nature of the series: Uptake of radioligand [125I]FIDA1 by hippocampus in rat after 2 minutes after an intravenous injection is given (average of 3 rats). To be noted: in vivo. It is filed as ADME, organism-based. Summed up: as §1
The subject of series [26] is Rattus norvegicus. Nature of the series: Uptake of radioligand [125I]-FIDA1 by hippocampus in rat after 30 minutes after an intravenous injection is given (average of 3 rats). It is filed as ADME, organism-based. To be noted: in vivo, 0.5 h. Summed up:
as §1

In series [27] the test system is Rattus norvegicus. Nature of the series: Uptake of radioligand [125I]FIDA1 by hippocampus in rat after 60 minutes after an intravenous injection is given (average of 3 rats). It is filed as ADME, organism-based. Conditions: in vivo, 1 h. In outline: as §1
For series [28], the system named is Rattus norvegicus. Nature of the series: Uptake of radioligand [125I]FIDA1 by striatum in rat after 30 minutes after an intravenous injection is given (average of 3 rats). It is filed as ADME, organism-based. To be noted: in vivo, 0.5 h. Summed up: as §1
Series [29] concerns Rattus norvegicus. Nature of the series: Biodistribution of radioligand [125I]FIDA1 in blood of rat after 120 minutes after an intravenous injection is given (average of 3 rats). It is filed as ADME, organism-based. To be noted: in vivo, 2 h. In outline: as §2
Series [30] deals with Rattus norvegicus. Nature of the series: Biodistribution of radioligand [125I]FIDA1 in brain of rat after 30 minutes after an intravenous injection is given (average of 3 rats). It is filed as ADME, organism-based. Conditions: in vivo, 0.5 h. Summed up: as §2
Series [31] deals with Rattus norvegicus. Nature of the series: Biodistribution of radioligand [125I]FIDA1 in liver of rat after 30 minutes after an intravenous injection is given (average of 3 rats). To be noted: in vivo, 0.5 h. Type of series: ADME, organism-based. In outline:
as §2

The test system of series [32] is Rattus norvegicus. Nature of the series: Biodistribution of radioligand [125I]FIDA1 in heart of rat after 30 minutes after an intravenous injection is given (average of 3 rats). Type of series: ADME, organism-based. To be noted: in vivo, 0.5 h. Summed up:
as §2

Series [33] deals with Rattus norvegicus. Nature of the series: Biodistribution of radioligand [125I]FIDA1 in thyroid of rat after 30 minutes after an intravenous injection is given (average of 3 rats). Type of series: ADME, organism-based, Thyroid gland. To be noted: in vivo, 0.5 h. Summed up:
as §2

Series [34] relates to Rattus norvegicus. Nature of the series: Biodistribution of radioligand [125I]FIDA1 in lung of rat after 30 minutes after an intravenous injection is given (average of 3 rats). It is filed as ADME, organism-based. To be noted: in vivo, 0.5 h. In outline:
as §2

Series [35] has as its system Rattus norvegicus. Nature of the series: Biodistribution of radioligand [125I]FIDA1 in skin of rat after 30 minutes after an intravenous injection is given (average of 3 rats). Type of series: ADME, organism-based, Zone of skin. Conditions: in vivo, 0.5 h. Summed up:
as §2

Series [36] deals with Rattus norvegicus. Nature of the series: Biodistribution of radioligand [125I]FIDA1 in spleen of rat after 30 minutes after an intravenous injection is given (average of 3 rats). Type of series: ADME, organism-based. To be noted: in vivo, 0.5 h. In outline:
as §2

For the compound `COc1cc(I)cc(C(=O)NC[C@@H]2CCCN2Cc2ccc(F)cc2)c1OC`, the Dose/organ worked out at 10.87% in series [1]; 0.21% in series [10]; 12.69% in series [12]; 0.16% in series [13]; 1.06% in series [14]; 2.04% in series [15]. Besides, the Dose/organ in series [16] is listed as 7.04%; in series [17] it was 0.43%; in [18], 0.04%. The Dose/g in [2] came to 0.01%; in series [3], 0.09%; in [4], 0.63%; in [5], 0.14%; in series [6] it was 0.01%; in [7], 0.47%. The Dose/g in series [8] is 0.05%; in series [9], 0.4%; in series [11], 0.14%; in series [19] it was 0.03%.
As to `CCN1CCC[C@H]1CNC(=O)c1cc(I)cc(OC)c1OCCF`, the Dose/organ in [20] stood at 0.76%; in series [21] it was 8.24%; in series [29], 0.51%; in [30], 0.11%; in series [31], 22.4%; in series [32], 0.14%. Further, the Dose/organ in series [33] amounted to 0.03%; in series [34] it was 0.66%; in series [35] it was 4.97%; in [36], 0.31%. For the same compound, the Dose/g in series [2] is on record as 0.0016%; in series [22], 0.03%; in [4], 0.25%; in series [23], 0.05%; in series [24] it was 0.0006%; in series [25], 0.25%. Also, the Dose/g in [26] turned out to be 0.05%; in series [27], 0.007%; in [28], 0.24%; in [19], 0.006%.
